Reference: ChEMBL document CHEMBL1138208, “Discovery of N-[(1S,2S)-3-(4-Chlorophenyl)-2- (3-cyanophenyl)-1-methylpropyl]-2-methyl-2- {[5-(trifluoromethyl)pyridin-2-yl]oxy}propanamide (MK-0364), a novel, acyclic cannabinoid-1 receptor inverse agonist for the treatment of obesity” (J Med Chem, 2006)
Active and inactive are the calls of the source. No cut-off for these calls is given here.

Experiments:
Cannabinoid receptor 1 = Cannabinoid receptor 1 (Homo sapiens, UniProt P21554); test: biochemical; assay type: cell-based, CHO
Cannabinoid receptor 2 = Cannabinoid receptor 2 (Homo sapiens, UniProt P34972); test: Inhibition of [3H]CP-55940 binding to human recombinant CB2 receptor in CHO cells; assay type: cell-based
[1] = Bioavailability in Sprague-Dawley rat at 1 mg/kg, iv and 2 mg/kg, po; assay type: ADME, organism-based; settings: in vivo
[2] = Drug level in Sprague-Dawley rat brain at 1 mg/kg, iv after 1 hr; assay type: ADME, organism-based; parameters: dose 1 mg/kg, route intravenous; settings: read-out: Drug uptake
[3] = Drug level in Sprague-Dawley rat plasma at 1 mg/kg, iv after 1 hr; assay type: ADME, organism-based; parameters: dose 1 mg/kg, route intravenous; settings: read-out: Drug uptake
Rattus norvegicus [4] = test: Reduction in food uptake in DIO Sprague-Dawley rat at 3 mg/kg, po; assay type: functional; parameters: scale not given: the % may be the effect or the level left
How it was run: (§1)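 Diet-induced obese rats were dosed orally. Overnight food intake was measured and reported as % change (mean ± error).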

Rattus norvegicus [5] = test: Reduction in food uptake in DIO Sprague-Dawley rat at 10 mg/kg, po; assay type: functional; parameters: scale not given: the % may be the effect or the level left
How it was run: as §1

Homo sapiens = organism: Homo sapiens; test: Protein binding in human liver microsome; assay type: ADME; settings: microsomes
How it was run: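 The tritiated compound was incubated with liver microsomes. Irreversible (covalent) binding of radioactivity to microsomal protein was measured after 1 h of incubation and expressed as pmol equiv/mg protein.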

[6] = Bioavailability in dog at 0.2 mg/kg, iv and 0.4 mg/kg, po; assay type: ADME, organism-based, Canis lupus familiaris; settings: in vivo
[7] = Half life in dog at 0.2 mg/kg, iv and 0.4 mg/kg, po; assay type: ADME, organism-based, Canis lupus familiaris; settings: in vivo
[8] = Bioavailability in rhesus monkey at 0.2 mg/kg, iv and 0.4 mg/kg, po; assay type: ADME, organism-based, Macaca mulatta; settings: in vivo
[9] = Half life in rhesus monkey at 0.2 mg/kg, iv and 0.4 mg/kg, po; assay type: ADME, organism-based, Macaca mulatta; settings: in vivo
Rattus norvegicus [10] = test: Reduction in Sprague-Dawley rat body weight at 0.3 mg/kg, po after 14 days relative to control; assay type: functional; parameters: scale not given: the % may be the effect or the level left
How it was run: (§2)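 Diet-induced obese (DIO) rats were dosed orally once daily (qd) for 14 days at 0.3, 1 or 3 mg/kg. Body weight change is expressed as percent reduction relative to vehicle-treated animals.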

Rattus norvegicus [11] = test: Inhibition of CP-55940-induced decrease in body temperature in Sprague-Dawley rat at 3 mg/kg, iv; assay type: functional, organism-based; parameters: dose 3 mg/kg
Rattus norvegicus [12] = test: Reduction in Sprague-Dawley rat body weight at 1 mg/kg, po after 14 days relative to control; assay type: functional; parameters: scale not given: the % may be the effect or the level left
How it was run: as §2

Rattus norvegicus [13] = test: Reduction in Sprague-Dawley rat body weight at 3 mg/kg, po after 14 days relative to control; assay type: functional; parameters: scale not given: the % may be the effect or the level left
How it was run: as §2

Sequence of Cannabinoid receptor 1 (P21554 whole entry): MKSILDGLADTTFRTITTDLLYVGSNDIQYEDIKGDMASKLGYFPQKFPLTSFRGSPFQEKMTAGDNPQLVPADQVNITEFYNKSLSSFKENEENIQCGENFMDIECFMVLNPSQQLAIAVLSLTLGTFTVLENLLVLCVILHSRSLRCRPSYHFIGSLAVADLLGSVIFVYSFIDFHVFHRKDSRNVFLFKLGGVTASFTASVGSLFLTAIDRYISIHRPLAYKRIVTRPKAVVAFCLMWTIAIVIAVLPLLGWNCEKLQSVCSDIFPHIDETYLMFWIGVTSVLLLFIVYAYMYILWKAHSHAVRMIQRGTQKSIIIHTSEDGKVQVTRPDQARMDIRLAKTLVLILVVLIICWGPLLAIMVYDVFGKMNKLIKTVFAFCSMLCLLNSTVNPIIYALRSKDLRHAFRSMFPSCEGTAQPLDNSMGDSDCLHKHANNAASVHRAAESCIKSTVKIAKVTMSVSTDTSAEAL
Sequence of Cannabinoid receptor 2 (P34972 whole entry): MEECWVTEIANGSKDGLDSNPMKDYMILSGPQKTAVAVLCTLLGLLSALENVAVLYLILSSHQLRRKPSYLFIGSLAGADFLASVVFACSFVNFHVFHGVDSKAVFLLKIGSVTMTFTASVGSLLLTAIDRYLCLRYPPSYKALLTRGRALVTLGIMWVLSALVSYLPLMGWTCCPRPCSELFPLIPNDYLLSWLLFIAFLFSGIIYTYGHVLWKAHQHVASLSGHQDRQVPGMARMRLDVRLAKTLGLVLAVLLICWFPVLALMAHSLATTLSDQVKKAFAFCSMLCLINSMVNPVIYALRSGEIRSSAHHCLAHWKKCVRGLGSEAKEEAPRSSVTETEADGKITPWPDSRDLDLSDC

## C[C@H](NC(=O)C(C)(C)Oc1ccc(Cl)cc1)[C@@H](Cc1ccc(F)cc1)c1ccccc1
Cannabinoid receptor 1
  IC50: 14 nM

## C[C@H](NC(=O)C(C)(C)Oc1ccccc1Cl)[C@@H](Cc1ccc(Cl)cc1)c1ccccc1
Cannabinoid receptor 1
  IC50: 18 nM

## C[C@@H](NC(=O)C(C)(C)Oc1ccc(Cl)cc1)[C@H](Cc1ccc(Cl)cc1)c1ccccc1
Cannabinoid receptor 1
  IC50: 170 nM
Cannabinoid receptor 2
  IC50: 1700 nM

## C[C@H](NC(=O)C(C)(C)Oc1cc(F)cc(F)c1)[C@@H](Cc1ccc(Cl)cc1)c1ccccc1
[1]
  bioavailability: 19%
[2]
  concentration at 1 h: 270 nM
[3]
  concentration at 1 h: 350 nM
Rattus norvegicus [4]
  Activity: 55%
Rattus norvegicus [5]
  Activity: 81%
Homo sapiens
  Activity: 1700 pmol/mg

## C[C@H](NC(=O)C(C)(C)Oc1ccc(Cl)cn1)[C@@H](Cc1ccc(Cl)cc1)c1ccccc1
Homo sapiens
  Activity: 300 pmol/mg

## C[C@H](NC(=O)C(C)(C)Oc1ccc(Cl)cc1)[C@@H](Cc1ccc(Cl)cc1)c1ccc(F)cc1
Cannabinoid receptor 1
  IC50: 90 nM

## C[C@H](NC(=O)C(C)(C)Oc1ccccc1)[C@@H](Cc1ccc(Cl)cc1)c1ccccc1
Homo sapiens
  Activity: 3900 pmol/mg

## C[C@H](NC(=O)C(C)(C)Oc1ccccn1)[C@@H](Cc1ccc(Cl)cc1)c1ccccc1
Homo sapiens
  Activity: 910 pmol/mg

## C[C@H](NC(=O)C(C)(C)Oc1ccc(Cl)cc1)[C@@H](Cc1ccc(Cl)cc1)c1cccc(F)c1
Cannabinoid receptor 1
  IC50: 2.8 nM
Cannabinoid receptor 2
  IC50: 530 nM

## C[C@H](NC(=O)C(C)(C)Oc1ccc(Cl)cc1)[C@@H](Cc1ccccc1)c1ccccc1
Cannabinoid receptor 1
  IC50: 33 nM

## C[C@H](NC(=O)C(C)(C)Oc1ccncc1)[C@H](Cc1ccc(Cl)cc1)c1ccccc1
Cannabinoid receptor 1
  IC50: 17 nM
Cannabinoid receptor 2
  IC50: 1200 nM

## C[C@H](NC(=O)C(C)(C)Oc1ccc(Cl)cc1)[C@@H](Cc1ccccc1Cl)c1ccccc1
Cannabinoid receptor 1
  IC50: 140 nM

## C[C@H](NC(=O)C(C)(C)Oc1ccc(C(F)(F)F)cn1)[C@@H](Cc1ccc(Cl)cc1)c1ccccc1
Homo sapiens
  Activity: 88 pmol/mg

## C[C@H](NC(=O)C(C)(C)Oc1ccc(Cl)cc1)[C@@H](Cc1ccc(Cl)cc1)c1ccccc1F
Cannabinoid receptor 1
  IC50: 12 nM
Cannabinoid receptor 2
  IC50: 410 nM

## C[C@H](NC(=O)C(C)(C)Oc1cccnc1)[C@@H](Cc1ccc(Cl)cc1)c1ccccc1
Cannabinoid receptor 1
  IC50: 19 nM

## C[C@@H](NC(=O)C(C)(C)Oc1ccc(Cl)cc1)[C@H](Cc1ccc(Cl)cc1)c1ccc(Cl)cc1
Cannabinoid receptor 1
  IC50: 13 nM
Cannabinoid receptor 2
  IC50: 600 nM

## C[C@H](NC(=O)C(C)(C)Oc1ccc(Cl)cc1)[C@@H](Cc1ccc(C(F)(F)F)cc1)c1ccccc1
Cannabinoid receptor 1
  IC50: 3.4 nM

## C[C@H](NC(=O)C(C)(C)Oc1ccc(C(F)(F)F)cn1)[C@@H](Cc1ccc(Cl)cc1)c1cccc(C#N)c1 [TARANABANT]
[1]
  bioavailability: 74%
[2]
  concentration at 1 h: 110 nM
[3]
  concentration at 1 h: 180 nM
[6]
  bioavailability: 31%
[7]
  half-life: 14 h
[8]
  bioavailability: 31%
[9]
  half-life: 3.6 h
Rattus norvegicus [10]
  Activity: 4%
Rattus norvegicus [11]
  Activity: Active
Rattus norvegicus [12]
  Activity: 5%
Rattus norvegicus [13]
  Activity: 7%
Homo sapiens
  Activity: 27 pmol/mg
